Assay results from ChEMBL document CHEMBL1148754, “4- and 5-aroylindoles as novel classes of potent antitubulin agents” (J Med Chem, 2007).

Legend:
[1] = test system: NCI-H460; experiment: Growth inhibition of human H460 cells after 72 hrs by methylene blue dye assay; assay type: functional, cell-based; conditions: NCI-H460, 72 h
How it was run: (§1)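 Antiproliferative screen in human cancer lines: KB (oral epidermoid carcinoma), HT29 (colorectal carcinoma), H460 (non-small cell lung carcinoma), TSGH and MKN45 (stomach carcinoma), plus KB-VIN10, an MDR-positive line overexpressing P-gp 170/MDR. Potency is reported as IC50.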

[2] = test system: HT-29; experiment: Growth inhibition of human HT29 cells after 72 hrs by methylene blue dye assay; assay type: functional, cell-based; conditions: HT-29, 72 h; how it was run: as §1
[3] = test system: KB; experiment: Growth inhibition of human KB cells after 72 hrs by methylene blue dye assay; assay type: functional, cell-based; how it was run: as §1
[4] = test system: MKN-45; experiment: Growth inhibition of human MKN45 cells after 72 hrs by methylene blue dye assay; assay type: functional, cell-based; conditions: MKN-45, 72 h; how it was run: as §1
[5] = test system: TSGH; experiment: Growth inhibition of human TSGH cells after 72 hrs by methylene blue dye assay; assay type: functional, cell-based; how it was run: as §1
[6] = Growth inhibition of human KB-vin10 cells after 72 hrs by methylene blue dye assay; assay type: functional; conditions: KB-VIN10, 72 h; how it was run: as §1
[7] = biological target: Tubulin; experiment: Inhibition of tubulin polymerization in presence of microtubule associated proteins after 30 mins; assay type: protein-complex assay, Homo sapiens
[8] = biological target: Tubulin (Homo sapiens) (UniProt P68371+Q9H4B7+P0DPH7+P68366+Q13509+Q71U36+P04350+Q3ZCM7+P07437+P68363+Q9BQE3+Q6PEY2+Q13885+Q9BVA1+Q9BUF5); experiment: Displacement of [3H]colchicine from tubulin at 5 uM; assay type: protein-complex assay

Row | Structure (SMILES) | IC50 [1] [nM] | IC50 [2] [nM] | IC50 [3] [nM] | IC50 [4] [nM] | IC50 [7] [nM] | Activity [8] [%] | IC50 [5] [nM] | IC50 [6] [nM]
1 | COc1cc(C(=O)c2ccc3[nH]ccc3c2)cc(OC)c1OC | 112 | 100 | 104 | 88 | 2200 | 71 | 103 | 111
2 | COc1cc(C(=O)c2ccc3cc[nH]c3c2)cc(OC)c1OC | 520 | 330 | 510 | 480 |  |  | 430 | 452
3 | COc1cc(C(=O)c2c[nH]c3ccccc23)cc(OC)c1OC | 1700 | 1000 | 1600 | 980 |  |  | 1100 | 1500
4 | COc1cc(C(=O)c2ccc3c(ccn3CO)c2)cc(OC)c1OC | 39 | 34 | 39 | 33 | 1800 | 78 | 43 | 35
5 | COc1cc(C(=O)n2ccc3ccccc32)cc(OC)c1OC | > 10000 | 9600 | > 10000 | 5200 |  |  | 8400 | > 10000
6 | CCCn1ccc2cc(C(=O)c3cc(OC)c(OC)c(OC)c3)ccc21 | 2000 | 1800 | 1900 | 680 |  |  | 1500 | 2100
7 | CCn1ccc2cc(C(=O)c3cc(OC)c(OC)c(OC)c3)ccc21 | 38 | 32 | 36 | 31 | 1200 | 81 | 41 | 40
8 | COc1cc(C(=O)c2cccc3[nH]ccc23)cc(OC)c1OC | 53.8 | 46.4 | 50.7 | 49.1 | 2000 | 74 | 54.4 | 51.4
9 | COc1cc2c(c(OC)c1OC)-c1ccc(OC)c(=O)cc1[C@@H](NC(C)=O)CC2 [COLCHICINE] | 19 |  |  | 13 |  |  |  | 120
10 | COc1cc(C(=O)c2ccc3c(ccn3CC(=O)O)c2)cc(OC)c1OC | 530 | 460 | 520 | 396 |  |  | 548 | 476
11 | COc1ccc(/C=C\c2cc(OC)c(OC)c(OC)c2)cc1O |  |  |  |  |  | 89 |  | 

The next lines start with results.

Row | IC50 [1] [nM] | IC50 [2] [nM] | IC50 [3] [nM] | IC50 [4] [nM] | IC50 [7] [nM] | Activity [8] [%] | Structure (SMILES) | IC50 [5] [nM] | IC50 [6] [nM]
12 | 5100 | 4600 | 5200 | 2900 |  |  | COc1cc(C(=O)c2ccc3c(ccn3CCN(C)C)c2)cc(OC)c1OC | 4900 | 4900
13 | 2100 | 1700 | 2900 | 1500 |  |  | COc1cc(C(=O)c2cc3ccccc3[nH]2)cc(OC)c1OC | 1800 | 2800
14 | 28.8 | 22.4 | 22.1 | 21.6 | 1900 | 75 | COc1cc(C(=O)c2cccc3c2ccn3C)cc(OC)c1OC | 26.9 | 26.1
15 | 14.1 | 10.5 | 13.6 | 11.2 | 1100 | 84 | COc1cc(C(=O)c2ccc3c(ccn3C)c2)cc(OC)c1OC | 13.4 | 12.5
16 | > 10000 | > 10000 | > 10000 | > 10000 |  |  | COc1cc(C(=O)c2ccc3c(ccn3CCC(=O)O)c2)cc(OC)c1OC | > 10000 | > 10000
17 | 1600 | 1200 | 1800 | 470 |  |  | COc1cc(C(=O)c2ccc3c(ccn3C(C)C)c2)cc(OC)c1OC | 1100 | 1600
18 | 295 | 250 | 310 | 210 |  |  | COc1cc(C(=O)c2cccc3cc[nH]c23)cc(OC)c1OC | 310 | 284
